Reference: ChEMBL document CHEMBL3580617, “Discovery of Benzimidazole CYP11B2 Inhibitors with in Vivo Activity in Rhesus Monkeys” (ACS Med Chem Lett, 2015)
The source made the active and inactive calls. The calls are words filed in the database; no cut-off is given here.

Key:
Homo sapiens = species on record: Homo sapiens; test: Selectivity index, ratio of IC50 for human CYP11B1 to IC50 for human CYP11B2
In short: (§1)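 Human CYP11B2 and CYP11B1 inhibition was tested in cell-based assays. Selectivity was taken as the hCYP11B1 IC50 divided by the hCYP11B2 IC50.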

[1] = molecular target: T1, Cytochrome P450 11B2, mitochondrial (Homo sapiens, UniProt P19099); test: Inhibition of human CYP11B2 expressed in V79 cells incubated for 1 hr before 11-deoxycorticosterone substrate addition by HTRF-based assay; format: cell-based; in short: as §1
T1 sequence (P19099 whole entry): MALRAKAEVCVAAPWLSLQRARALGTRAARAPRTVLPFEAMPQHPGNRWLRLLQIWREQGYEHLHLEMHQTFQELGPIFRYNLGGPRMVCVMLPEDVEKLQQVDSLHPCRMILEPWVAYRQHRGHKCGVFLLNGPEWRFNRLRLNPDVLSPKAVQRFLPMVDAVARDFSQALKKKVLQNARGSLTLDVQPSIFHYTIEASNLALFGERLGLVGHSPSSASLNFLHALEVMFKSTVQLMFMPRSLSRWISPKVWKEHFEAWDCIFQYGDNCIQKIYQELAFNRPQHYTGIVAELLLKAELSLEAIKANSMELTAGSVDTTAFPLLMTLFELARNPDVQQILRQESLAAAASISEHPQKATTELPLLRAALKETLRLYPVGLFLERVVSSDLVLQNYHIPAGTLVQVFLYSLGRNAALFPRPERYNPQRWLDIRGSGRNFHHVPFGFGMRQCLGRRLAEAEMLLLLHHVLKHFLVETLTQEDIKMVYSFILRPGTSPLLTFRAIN

[2] = molecular target: T2, Cytochrome P450 11B1, mitochondrial (Homo sapiens, UniProt P15538); test: Inhibition of human CYP11B1 expressed in V79 cells incubated for 1 hr before 11-deoxycortisol substrate addition by HTRF-based assay; format: cell-based; in short: as §1
T2 sequence (P15538 whole entry): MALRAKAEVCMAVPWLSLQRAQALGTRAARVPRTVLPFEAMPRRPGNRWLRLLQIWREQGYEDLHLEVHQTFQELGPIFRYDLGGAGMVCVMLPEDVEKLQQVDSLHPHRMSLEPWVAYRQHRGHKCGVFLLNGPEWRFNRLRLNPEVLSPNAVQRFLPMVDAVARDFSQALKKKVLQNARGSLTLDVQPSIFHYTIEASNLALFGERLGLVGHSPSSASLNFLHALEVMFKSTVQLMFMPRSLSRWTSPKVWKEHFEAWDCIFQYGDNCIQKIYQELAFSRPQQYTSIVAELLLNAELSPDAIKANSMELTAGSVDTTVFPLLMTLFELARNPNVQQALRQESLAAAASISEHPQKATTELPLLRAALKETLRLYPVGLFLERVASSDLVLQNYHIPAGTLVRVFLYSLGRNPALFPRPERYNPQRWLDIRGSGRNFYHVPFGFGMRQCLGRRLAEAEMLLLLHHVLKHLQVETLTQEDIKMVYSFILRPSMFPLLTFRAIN

[3] = Fraction unbound in rat plasma at […] incubated for 4 hrs by equilibrium dialysis and LC/MS method; format: ADME, cell-free
Rattus norvegicus = test: Dose normalized AUC in Sprague-Dawley rat at 2 mg/kg, po or 1 mg/kg, iv by LC-MS/MS method; format: ADME, organism-based; conditions: in vivo
In short: (§2)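 In the rat pharmacokinetic study, AUC was normalized for dose (μM·h·kg/mg), plasma clearance was expressed in mL/min/kg, and oral bioavailability was calculated.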

[4] = Intrinsic clearance in rat liver microsomes at […] incubated for 10 mins before NADPH addition by LC/MS method; format: ADME; conditions: read-out: CLH
[5] = Plasma clearance in Sprague-Dawley rat at 2 mg/kg, po or 1 mg/kg, iv by LC-MS/MS method; format: ADME, organism-based; in short: as §2
[6] = Oral bioavailability in Sprague-Dawley rat at 2 mg/kg by LC-MS/MS method; format: ADME, organism-based; conditions: in vivo; in short: as §2
[7] = molecular target: T3, Cytochrome P450 11B2, mitochondrial (Rattus norvegicus, UniProt P30099); test: Inhibition of rat CYP11B2 expressed in V79 cells incubated for 1 hr before 11-deoxycorticosterone substrate addition by HTRF-based assay; format: cell-based; conditions: v79, 1 h
T3 sequence (P30099 whole entry): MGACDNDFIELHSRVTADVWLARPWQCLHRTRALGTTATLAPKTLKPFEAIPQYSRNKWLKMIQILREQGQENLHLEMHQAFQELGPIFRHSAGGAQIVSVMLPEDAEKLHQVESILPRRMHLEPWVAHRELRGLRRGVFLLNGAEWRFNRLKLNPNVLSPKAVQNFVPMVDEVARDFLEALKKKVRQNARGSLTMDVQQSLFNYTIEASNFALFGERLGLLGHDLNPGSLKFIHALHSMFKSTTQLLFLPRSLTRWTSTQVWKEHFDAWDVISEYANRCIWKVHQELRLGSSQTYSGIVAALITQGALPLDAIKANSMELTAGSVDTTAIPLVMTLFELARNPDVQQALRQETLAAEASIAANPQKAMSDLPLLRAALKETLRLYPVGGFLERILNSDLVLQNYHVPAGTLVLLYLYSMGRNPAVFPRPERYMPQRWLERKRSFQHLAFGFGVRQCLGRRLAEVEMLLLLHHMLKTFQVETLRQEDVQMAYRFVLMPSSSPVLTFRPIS

V79 = test: Inhibition of rhesus monkey CYP11B2 expressed in V79 cells incubated for 1 hr before 11-deoxycorticosterone substrate addition by HTRF-based assay; format: cell-based; conditions: Macaca mulatta

SMILES | Ratio IC50 (Homo sapiens) | IC50 [1] [µM] | IC50 [2] [µM] | also measured
COc1cncc(-c2nc3cc(F)c(F)cc3n2C2CC2)c1 | 606 | 0.0004 | 0.25 | 
N#Cc1cncc(-c2nc3cc(F)c(F)cc3n2C2CC2)c1 | 70 | 0.0223 | 1.55 | 
Cc1ccncc1-c1nc2cc(F)c(F)cc2n1C1CC1 | 71 | 0.0102 | 0.723 | 
Cc1cncc(-c2nc3cc(F)c(F)cc3n2C2CC2)c1C | 74 | 0.0002 | 0.0177 | 
CC(C)(C)n1c(-c2cccnc2)nc2ccc(F)cc21 |  | > 5 | > 10 | 
Fc1ccc2nc(-c3cccnc3)n(CC(F)(F)F)c2c1 | > 15 | 0.561 | > 8.33 | 
Fc1ccc2nc(-c3cccnc3)n(Cc3ccccc3)c2c1 | > 14 | 0.607 | > 8.33 | 
Fc1cc2nc(-c3cnccc3C(F)(F)F)n(C3CC3)c2cc1F | 98 | 0.0081 | 0.795 | 
Cn1c(-c2cccnc2)nc2ccc(F)cc21 | 56 | 0.012 | 0.677 | fraction unbound at 4 h [3]: 0.25; AUC/dose (Rattus norvegicus): 0.56 µM·kg·h/mg; CLint scaled [4]: 30 mL/min/kg; clearance [5]: 59 mL/min/kg; bioavailability [6]: 37%
CC(C)n1c(-c2cccnc2)nc2ccc(F)cc21 | 28 | 0.138 | 3.92 | 
Fc1ccc2nc(-c3cccnc3)[nH]c2c1 | < 1 | > 10 | 1.99 | 
N#Cc1cc2c(cc1F)nc(-c1cncc(F)c1)n2C1CC1 | 225 | 0.001 | 0.225 | 
CC1(n2c(-c3cccnc3)nc3ccc(F)cc32)CC1 | 179 | 0.016 | 2.86 | fraction unbound at 4 h [3]: 0.19; AUC/dose (Rattus norvegicus): 0.2 µM·kg·h/mg; CLint scaled [4]: 82 mL/min/kg; clearance [5]: 131 mL/min/kg; bioavailability [6]: 32%
COc1c(C)cncc1-c1nc2cc(F)c(F)cc2n1C1CC1 | 709 | 0.0006 | 0.435 | 
CCn1c(-c2cccnc2)nc2ccc(F)cc21 | 60 | 0.035 | 2.1 | 

Continued, in another order:

Ratio IC50 (Homo sapiens) | IC50 [1] [µM] | IC50 [2] [µM] | SMILES | also measured
835 | 0.0004 | 0.334 | Fc1cc2nc(-c3cccnc3)n(C3CC3)c2cc1Cl | 
 | > 10 | > 10 | FC(F)(F)c1ccc2c(c1)nc(-c1cccnc1)n2C1CC1 [MSD-CYP11B2-Negative-control] | 
 | > 5 | > 10 | Fc1ccc2nc(-c3cccnc3)n(C3CCC3)c2c1 | 
> 6 | 1.77 | > 10 | N#Cc1ccc2c(c1)nc(-c1cccnc1)n2C1CC1 | 
296 | 0.0008 | 0.251 | Fc1cncc(-c2nc3cc(F)c(Cl)cc3n2C2CC2)c1 | 
309 | 0.0012 |  | N#Cc1ccc2nc(-c3cccnc3)n(C3CC3)c2c1 | 
 | > 1 | > 10 | COc1ccc2c(c1)nc(-c1cccnc1)n2C1CC1 | 
> 93 | 0.107 | > 10 | Fc1cccc2nc(-c3cccnc3)n(C3CC3)c12 | 
> 170 | 0.049 | > 8.33 | c1cncc(-c2nc3ccccc3n2C2CC2)c1 | 
7 | 0.254 | 1.83 | FC(F)(F)c1ccc2nc(-c3cccnc3)n(C3CC3)c2c1 | 
215 | 0.0022 | 0.477 | Clc1ccc2nc(-c3cccnc3)n(C3CC3)c2c1 | 
> 38 | 0.219 | > 8.33 | Fc1cccc2c1nc(-c1cccnc1)n2C1CC1 | 
176 | 0.0021 | 0.37 | Fc1cc2nc(-c3cccnc3)n(C3CC3)c2cc1F | fraction unbound at 4 h [3]: 0.15; AUC/dose (Rattus norvegicus): 1.32 µM·kg·h/mg; inhibition (INH) [7]: Not Active; CLint scaled [4]: < 20 mL/min/kg; inhibition (V79): Active; clearance [5]: 43 mL/min/kg; bioavailability [6]: 92%
142 |  |  | Fc1ccc2c(c1)nc(-c1cccnc1)n2C1CC1 | 
100 | 0.004 | 0.401 | Fc1ccc2nc(-c3cccnc3)n(C3CC3)c2c1 | fraction unbound at 4 h [3]: 0.15; AUC/dose (Rattus norvegicus): 1.82 µM·kg·h/mg; CLint scaled [4]: 28 mL/min/kg; clearance [5]: 28 mL/min/kg; bioavailability [6]: 77%
 | > 1 | > 10 | CS(=O)(=O)c1ccc2c(c1)nc(-c1cccnc1)n2C1CC1 | 
195 | 0.0006 | 0.117 | N#Cc1cc2c(cc1F)nc(-c1cccnc1)n2C1CC1 | 
83 | 0.024 | 1.98 | COc1ccc2nc(-c3cccnc3)n(C3CC3)c2c1 | 
